Experiments:
[1] = species: Rattus norvegicus; experiment: Regional uptake of [18F]AFA in hippocampus of rat pretreated with compound nisoxetine; n=3; format: functional, organism-based; settings: tested as the 18F-labelled form
Procedure, shortened: (§1)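 Male Sprague-Dawley rats, three per group, received blocker (2 mg/kg iv in saline) or saline only (controls) 10–15 min before about 20 µCi of tail-vein F-18 radioligand. Killed 60 min after tracer. Blood and brain regions weighed and gamma-counted. %ID/g was decay- and tail-corrected; mean ± SD.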

[2] = species: Rattus norvegicus; experiment: Regional uptake of [18F]AFA in striatum of rat pretreated with compound 7d; n=3; format: functional, organism-based; settings: tested as the 18F-labelled form
[3] = species: Rattus norvegicus; experiment: Regional uptake of [18F]AFA in hippocampus of rat pretreated with compound 7d; n=3; format: functional, organism-based; settings: tested as the 18F-labelled form
[4] = species: Rattus norvegicus; experiment: Regional uptake of [18F]AFA in cerebellum of rat pretreated with compound GBR-12935; n=3; format: functional, organism-based; settings: tested as the 18F-labelled form; procedure, shortened: as §1
[5] = species: Rattus norvegicus; experiment: Regional uptake of [18F]AFA in cerebellum of rat pretreated with compound nisoxetine; n=3; format: functional, organism-based; settings: tested as the 18F-labelled form; procedure, shortened: as §1
[6] = molecular target: Sodium-dependent serotonin transporter (Rattus norvegicus) (UniProt P31652); experiment: Specific binding in rat hypothalamus at 120 min postinjection in vivo; format: functional, organism-based; settings: tested as the 18F-labelled form
Procedure, shortened: (§2)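 Male Sprague-Dawley rats, n=3 per time point, received about 20 µCi of F-18 radioligand in saline iv by tail vein and were killed at 10–120 min. %ID/g was measured with decay and tail-residual correction. Hypothalamic specific binding = (%ID/g hypothalamus − %ID/g cerebellum)/%ID/g cerebellum; mean ± SD.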

[7] = species: Rattus norvegicus; experiment: Regional uptake of [18F]AFA in thalamus of rat pretreated with compound GBR-12935; n=3; format: functional, organism-based; settings: tested as the 18F-labelled form; procedure, shortened: as §1
[8] = species: Rattus norvegicus; experiment: Regional uptake of [18F]AFA in blood of rat pretreated with compound nisoxetine; n=3; format: functional, organism-based; settings: tested as the 18F-labelled form; procedure, shortened: as §1
[9] = species: Rattus norvegicus; experiment: Regional uptake of [18F]AFA in blood of rat pretreated with compound 7d; n=3; format: functional, organism-based; settings: tested as the 18F-labelled form
[10] = species: Rattus norvegicus; experiment: Regional uptake of [18F]-AFA in blood of rat pretreated with compound citalopram; n=3; format: functional, organism-based; settings: tested as the 18F-labelled form; procedure, shortened: as §1
[11] = molecular target: Sodium-dependent serotonin transporter (Rattus norvegicus) (UniProt P31652); experiment: Specific binding in rat hypothalamus at 90 min postinjection in vivo; format: functional, organism-based; settings: tested as the 18F-labelled form; procedure, shortened: as §2
[12] = species: Rattus norvegicus; experiment: Regional uptake of [18F]AFA in frontal cortex of rat pretreated with compound 7d; n=3; format: functional, organism-based; settings: tested as the 18F-labelled form
[13] = molecular target: Sodium-dependent serotonin transporter (Homo sapiens, UniProt P31645); experiment: In vitro displacement of [3H]paroxetine from human serotonin transporter expressed in HEK293 cells; format: cell-based
[14] = species: Rattus norvegicus; experiment: Regional uptake of [18F]AFA in frontal cortex of rat pretreated with compound GBR-12935; n=3; format: functional, organism-based; settings: tested as the 18F-labelled form; procedure, shortened: as §1
[15] = species: Rattus norvegicus; experiment: Regional uptake of [18F]AFA in frontal cortex of rat pretreated with compound nisoxetine; n=3; format: functional, organism-based; settings: tested as the 18F-labelled form; procedure, shortened: as §1
[16] = molecular target: Sodium-dependent serotonin transporter (Rattus norvegicus) (UniProt P31652); experiment: Specific binding of [18F]AFA in rat hypothalamus after nisoxetine treatment; n=3; format: functional, tissue-based; settings: tested as the 18F-labelled form
Procedure, shortened: (§3)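 Rats, three per group, were pretreated iv with blocker at 2 mg/kg in saline, or with saline as control, 10–15 min before tail-vein F-18 radioligand (about 20 µCi). Killed at 60 min and regional %ID/g determined. Specific binding = (region activity − cerebellum activity)/cerebellum activity; mean ± SD.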

[17] = species: Rattus norvegicus; experiment: Regional uptake of [18F]AFA in hippocampus of rat pretreated with compound GBR-12935; n=3; format: functional, organism-based; settings: tested as the 18F-labelled form; procedure, shortened: as §1
[18] = species: Rattus norvegicus; experiment: Regional uptake of [18F]AFA in hypothalamus of rat pretreated with compound GBR-12935; n=3; format: functional, organism-based; settings: tested as the 18F-labelled form; procedure, shortened: as §1
[19] = molecular target: Sodium-dependent serotonin transporter (Rattus norvegicus) (UniProt P31652); experiment: Specific binding of [18F]AFA in rat thalamus after GBR-12935 treatment; n=3; format: functional, tissue-based; settings: tested as the 18F-labelled form; procedure, shortened: as §3
[20] = molecular target: Sodium-dependent serotonin transporter (Rattus norvegicus) (UniProt P31652); experiment: Specific binding of [18F]AFA in rat hypothalamus after GBR-12935 treatment; n=3; format: functional, tissue-based; settings: tested as the 18F-labelled form; procedure, shortened: as §3
[21] = species: Rattus norvegicus; experiment: Regional uptake of [18F]AFA in thalamus of rat pretreated with compound nisoxetine; n=3; format: functional, organism-based; settings: tested as the 18F-labelled form; procedure, shortened: as §1
[22] = molecular target: Sodium-dependent serotonin transporter (Rattus norvegicus) (UniProt P31652); experiment: Specific binding of [18F]AFA in rat frontal cortex after GBR-12935 treatment; n=3; format: functional, tissue-based; settings: tested as the 18F-labelled form; procedure, shortened: as §3
[23] = species: Rattus norvegicus; experiment: Regional uptake of [18F]-AFA in blood of rat pretreated with compound GBR-12935; n=3; format: functional, organism-based; settings: tested as the 18F-labelled form; procedure, shortened: as §1
[24] = molecular target: Sodium-dependent serotonin transporter (Rattus norvegicus) (UniProt P31652); experiment: Specific binding of [18F]AFA in rat hippocampus after GBR-12935 treatment; n=3; format: functional, tissue-based; settings: tested as the 18F-labelled form; procedure, shortened: as §3
[25] = species: Rattus norvegicus; experiment: Regional uptake of [18F]AFA in cerebellum of rat pretreated with compound citalopram; n=3; format: functional, organism-based; settings: tested as the 18F-labelled form; procedure, shortened: as §1

Chain of Sodium-dependent serotonin transporter (Rattus norvegicus) (P31652 whole entry): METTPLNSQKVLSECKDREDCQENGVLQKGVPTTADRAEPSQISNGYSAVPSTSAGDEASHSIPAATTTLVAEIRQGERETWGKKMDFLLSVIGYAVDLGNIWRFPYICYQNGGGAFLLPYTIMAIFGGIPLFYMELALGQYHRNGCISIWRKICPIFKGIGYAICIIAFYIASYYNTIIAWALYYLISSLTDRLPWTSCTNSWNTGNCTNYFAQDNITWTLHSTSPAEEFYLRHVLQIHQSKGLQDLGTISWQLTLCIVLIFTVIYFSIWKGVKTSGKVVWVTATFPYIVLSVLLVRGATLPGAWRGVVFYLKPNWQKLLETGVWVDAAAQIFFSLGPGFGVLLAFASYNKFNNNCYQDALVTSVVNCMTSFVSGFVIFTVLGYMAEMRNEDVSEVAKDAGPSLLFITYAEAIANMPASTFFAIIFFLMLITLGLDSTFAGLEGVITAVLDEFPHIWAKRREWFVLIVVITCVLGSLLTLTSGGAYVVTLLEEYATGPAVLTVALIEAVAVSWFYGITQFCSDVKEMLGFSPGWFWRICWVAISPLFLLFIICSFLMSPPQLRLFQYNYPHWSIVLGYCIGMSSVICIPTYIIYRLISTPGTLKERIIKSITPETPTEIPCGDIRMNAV
Chain of Sodium-dependent serotonin transporter (P31645 whole entry): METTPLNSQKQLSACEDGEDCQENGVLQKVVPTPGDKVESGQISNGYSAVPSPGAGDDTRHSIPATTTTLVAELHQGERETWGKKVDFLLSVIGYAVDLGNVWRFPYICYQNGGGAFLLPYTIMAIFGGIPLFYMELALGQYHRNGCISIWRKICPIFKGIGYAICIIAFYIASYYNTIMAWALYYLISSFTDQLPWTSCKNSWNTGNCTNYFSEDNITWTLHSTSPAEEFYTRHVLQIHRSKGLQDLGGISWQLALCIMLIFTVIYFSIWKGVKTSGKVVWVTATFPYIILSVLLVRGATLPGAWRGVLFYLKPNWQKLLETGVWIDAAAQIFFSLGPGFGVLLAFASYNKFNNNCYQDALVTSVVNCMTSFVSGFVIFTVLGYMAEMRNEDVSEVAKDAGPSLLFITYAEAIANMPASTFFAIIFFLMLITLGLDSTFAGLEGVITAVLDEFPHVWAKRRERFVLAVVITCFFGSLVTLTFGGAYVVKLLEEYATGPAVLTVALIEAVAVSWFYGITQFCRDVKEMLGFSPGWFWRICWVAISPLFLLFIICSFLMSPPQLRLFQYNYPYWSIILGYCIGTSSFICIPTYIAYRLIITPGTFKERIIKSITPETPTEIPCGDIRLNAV

Specific binding (dimensionless ratio) [6]: 8.37 | Specific binding (dimensionless ratio) [11]: 5.81 | Ki [13]: 1.04 nM | Specific binding [16]: 5.24 %ID/g | Specific binding [19]: 4.38 %ID/g | Specific binding [20]: 5.3 %ID/g | Specific binding [22]: 3.83 %ID/g | Specific binding [24]: 3.51 %ID/g
SMILES: CN(C)Cc1ccccc1Sc1ccc(CF)cc1N
Uptake [1]: 0.47 %ID/g | Uptake [2]: 0.14 %ID/g | Uptake [3]: 0.13 %ID/g | Uptake [4]: 0.13 %ID/g | Uptake [5]: 0.13 %ID/g | Uptake [7]: 0.74 %ID/g | Uptake [8]: 0.11 %ID/g | Uptake [9]: 0.11 %ID/g | Uptake [10]: 0.12 %ID/g | Uptake [12]: 0.12 %ID/g | Uptake [14]: 0.76 %ID/g | Uptake [15]: 0.72 %ID/g | Uptake [17]: 0.59 %ID/g | Uptake [18]: 0.87 %ID/g | Uptake [21]: 0.65 %ID/g | Uptake [23]: 0.11 %ID/g | Uptake [25]: 0.08 %ID/g
